From ChEMBL document CHEMBL5104221, “ATP Mimetic Attack on the Nucleotide-Binding Domain to Overcome ABC Transporter Mediated Chemoresistance” (ACS Med Chem Lett, 2022)
Activity calls are given as the source filed them. No cut-off for these calls is given here.

Experiments:
[1] = Cytotoxicity against paclitaxel-resistant human HCT116tax cells incubated for 48 hrs by MTT assay; format: functional, cell-based
HCT-116 [2] = test: Cytotoxicity against human HCT-116 cells incubated for 48 hrs by MTT assay; format: functional, cell-based; settings: HCT-116, 48 h
Procedure, shortened: (§1)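 Wild-type HCT116 cells were exposed for 48 h in OptiMEM, with or without paclitaxel. Viability was read by MTT and normalised to wells containing 0.5% DMSO, taken as 100%.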

HCT-116 [3] = test: Cytotoxicity against human HCT-116 cells assessed as reduction on cell viability at 100 uM incubated for 48 hrs in presence of paclitaxel by MTT assay; format: functional, cell-based; procedure, shortened: as §1
[4] = Cytotoxicity against human HEK293 cells incubated for 48 hrs by MTT assay; format: toxicity, cell-based
HCT116tax = test: Cytotoxicity against paclitaxel-resistant human HCT116tax cells assessed as reduction on cell viability at 100 to 200 uM incubated for 48 hrs in presence of paclitaxel by MTT assay; format: functional, cell-based; settings: dose 100-200 µM
HCT-116 [5] = test: Cytotoxicity against in human HCT-116 cells overexpressing human BCRP assessed as DNA damage by measuring fluorescence intensity at 100 uM incubated for 30 mins by Hoechst 33342 staining accumulation assay; format: functional, cell-based
Procedure, shortened: (§2)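 Hoechst 33342 retention measured in paclitaxel-resistant HCT116tax cells and in HCT116 cells transfected with MDR1- or BCRP-expressing plasmids. The dye was read by its blue fluorescence without washing. Tariquidar (1 μM) and sodium orthovanadate (500 μM) served as reference inhibitors. Accumulation is expressed relative to the vanadate-induced fluorescence difference, set as 100%.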

HCT-116 [6] = test: Cytotoxicity against human HCT-116 cells overexpressing human MDR1 incubated for 48 hrs by MTT assay; format: functional, cell-based; settings: HCT-116, 48 h
[7] = Cytotoxicity against paclitaxel-resistant human HCT116tax cells assessed as DNA damage by measuring fluorescence intensity incubated for 30 mins by Hoechst 33342 staining accumulation assay; format: functional, cell-based; settings: 0.5 h; procedure, shortened: as §2
HCT-116 [8] = test: Cytotoxicity against human HCT-116 cells overexpressing human BCRP incubated for 48 hrs by MTT assay; format: functional, cell-based; settings: HCT-116, 48 h
HCT-116 [9] = test: Cytotoxicity against human HCT-116 cells overexpressing human MDR1 assessed as DNA damage by measuring fluorescence intensity at 100 uM incubated for 30 mins by Hoechst 33342 staining accumulation assay; format: functional, cell-based; procedure, shortened: as §2

Nc1ncnc2c1ncn2[C@@H]1O[C@H](COP(=O)(O)O)[C@@H](O)[C@H]1O [ADENOSINE PHOSPHATE]
EC50 [1]: > 100 µM
EC50 (HCT-116 [2]): > 100 µM
Activity (HCT-116 [3]): Active
EC50 at 48 h [4]: > 100 µM
Activity (HCT116tax): Active
Activity (HCT-116 [5]): Active
EC50 (HCT-116 [6]): > 100 µM
IC50 [7]: 3.2 µM
EC50 (HCT-116 [8]): > 100 µM
Activity (HCT-116 [9]): Active

Nc1ncnc2c1ncn2COCCO
EC50 [1]: > 100 µM
EC50 (HCT-116 [2]): > 100 µM
Activity (HCT-116 [3]): Active
EC50 at 48 h [4]: > 100 µM
Activity (HCT116tax): Active
Activity (HCT-116 [5]): Active
EC50 (HCT-116 [6]): > 100 µM
IC50 [7]: 7.3 µM
EC50 (HCT-116 [8]): > 100 µM
Activity (HCT-116 [9]): Active

CC(C)[C@@H]1NC(=O)[C@@H]2CCCN2C1=O
EC50 [1]: > 100 µM
EC50 (HCT-116 [2]): > 100 µM
Activity (HCT-116 [3]): Active
EC50 at 48 h [4]: > 100 µM
Activity (HCT116tax): Active
Activity (HCT-116 [5]): Active
EC50 (HCT-116 [6]): > 100 µM
IC50 [7]: 6.2 µM
EC50 (HCT-116 [8]): > 100 µM
Activity (HCT-116 [9]): Active

NC(=O)c1ncn([C@@H]2O[C@H](CO)[C@@H](O)[C@H]2O)n1 [RIBAVIRIN]
EC50 [1]: > 100 µM
EC50 (HCT-116 [2]): > 100 µM
Activity (HCT-116 [3]): Active
EC50 at 48 h [4]: > 100 µM
Activity (HCT116tax): Active
Activity (HCT-116 [5]): Active
EC50 (HCT-116 [6]): > 100 µM
IC50 [7]: 5 µM
EC50 (HCT-116 [8]): > 100 µM
Activity (HCT-116 [9]): Active

NC(=O)c1ncn([C@@H]2O[C@H](CO)[C@@H](O)[C@H]2O)c1N [ACADESINE]
EC50 [1]: > 100 µM
EC50 (HCT-116 [2]): > 100 µM
Activity (HCT-116 [3]): Active
EC50 at 48 h [4]: > 100 µM
Activity (HCT116tax): Active
Activity (HCT-116 [5]): Active
EC50 (HCT-116 [6]): > 100 µM
IC50 [7]: 5.3 µM
EC50 (HCT-116 [8]): > 100 µM
Activity (HCT-116 [9]): Active

ORTHOVANADATE
Activity (HCT-116 [5]): Active
Activity (HCT-116 [9]): Active
